# The whole screen tested about 310,000 compounds, of which about 1,400 (0.45%) were called active.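 The calls were made as follows: active = calcium response B-score plate-corrected fluorescence ratio at least 3 library SD, with starting fluorescence B-score inside 5 SD; inactive = the rest.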 The sample as a whole holds a higher share of actives than the screen did.
# Biological target: Mas-related G-protein coupled receptor member X1 (Homo sapiens) (UniProt Q96LB2)
# Assay: MrgX1 activation via calcium signaling – HEK293 cells, Fluo-4 calcium flux, primary screen (AID 588627);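 as to B-score: B-score of the peak-minus-trough calcium fluorescence change over baseline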
# Settings: Fluo-4 calcium fluorescence, agonist mode, at 10 µM; hits give high values
# Summary of the method: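 Test system: Stable human MrgX1 HEK293 cell line | Schedule: Overnight plating before 1 h dye loading | Read-out basis: Baseline-normalised fluorescence change ratio, B-scored | Detection: Kinetic calcium dye fluorescence, Fluo-4 NW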
# Mas-related G-protein coupled receptor member X1 (Homo sapiens), sequence (Q96LB2 whole entry, looked up): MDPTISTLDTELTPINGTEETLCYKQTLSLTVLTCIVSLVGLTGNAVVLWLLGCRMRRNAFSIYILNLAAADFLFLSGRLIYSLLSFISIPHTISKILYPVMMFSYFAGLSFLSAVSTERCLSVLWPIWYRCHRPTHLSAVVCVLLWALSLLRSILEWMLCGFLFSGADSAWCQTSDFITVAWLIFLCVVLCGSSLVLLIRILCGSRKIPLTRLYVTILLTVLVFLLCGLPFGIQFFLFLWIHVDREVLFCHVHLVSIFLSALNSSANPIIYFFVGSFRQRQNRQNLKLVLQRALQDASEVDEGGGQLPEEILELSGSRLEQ
row,SMILES,B-score
1,CC(Oc1ccc2ccccc2c1)C(=O)NNC(=S)NC(=O)c1ccco1 (stereo not given),69.9 (active)
2,Cc1[nH][nH]c(=O)c1C(c1ccc(-c2ccc(Cl)cc2)o1)c1c(C)[nH][nH]c1=O,46.3 (active)
3,O=[N+]([O-])c1ccc2c(c1)C(O)n1nc(-c3ccccc3)nc1S2 (stereo not given),inactive
4,NC(=O)N1CCCC1C(=O)Nc1ccc(Cl)c(Cl)c1 (stereo not given),inactive
5,Cc1cc(O)c(C2(O)C(=O)Nc3ccccc32)cc1C (stereo not given),inactive
6,O=C1c2ccccc2C(=O)N1c1cccc2ccccc12,inactive
7,Cc1cc(C)cc(NC(=O)c2cccc(NC(=O)C3C4CC5OC(=O)C3C5C4)c2)c1 (stereo not given),inactive
8,CCN(CC(=O)NC(=O)NCc1ccccc1)Cc1nc2ccccc2c(=O)[nH]1,inactive
9,CCCCN1C(=O)/C(=C2/Sc3ccc(Cl)cc3N2CC)SC1=S,34.9 (active)
10,C=CCN1CN(S(=O)(=O)c2ccc(OC)cc2)c2nc3ccccc3nc21,inactive
11,CCN(CC)c1ccc(C(=O)Nn2c(C)nc3ccccc3c2=O)cc1,inactive
12,Cc1cc2oc3ccc(NCCC4CCCN4C)cc3c(=O)c2cc1C (stereo not given),27.5 (active)
13,O=C(/C=C/c1ccc(Cl)c([N+](=O)[O-])c1)c1ccc(O)cc1,inactive
14,CCCc1[nH]nc2c1C(c1ccc(OC(=O)c3ccco3)cc1)C(C#N)=C(N)O2 (stereo not given),inactive
15,COc1ccc(CCNc2ncnc3c2nnn3Cc2ccccc2)cc1,inactive
16,CC(C)C(=O)NCC(c1cccs1)S(=O)(=O)c1ccc(F)cc1 (stereo not given),inactive
17,C[n+]1ccc(/C=C/c2c[nH]c3ccccc23)cc1,inactive
18,COc1cc(NC(=O)c2ccc3c(c2)OCO3)ccc1NC(=O)c1cccs1,inactive
19,COc1ccc(S(=O)(=O)N2CCN(c3ncnc4c(-c5ccccc5)nsc34)CC2)cc1,inactive
20,Cc1onc(-c2ccccc2)c1C(=O)NNC(=S)NC(=O)c1ccc(F)cc1,126 (active)
21,O=C(NNC(=S)NCc1ccco1)C(c1ccccc1)c1ccccc1,inactive
22,CCN(C(=O)CN1C(=O)/C(=C/c2ccc(F)cc2)SC1=S)C1CCS(=O)(=O)C1 (stereo not given),inactive
23,CCCCC(=O)NNC(=S)NC(=O)C(c1ccccc1)c1ccccc1,145 (active)
24,Cc1ccc2c(c1)C1CN(C)CCC1N2S(=O)(=O)c1ccc(Oc2ccc([N+](=O)[O-])cc2)cc1 (stereo not given),inactive
25,O=C(NCCC1CCCCN1S(=O)(=O)c1ccc(F)cc1)C(=O)NC1CC1 (stereo not given),inactive

row,SMILES,B-score
1,CN(CCOc1ccc(Br)cc1)CC(=O)Nc1cccc(S(=O)(=O)NC2=NCCC2)c1,inactive
2,CC(C)C(=O)Nc1cccc(NC(=S)NC(=O)C(c2ccccc2)c2ccccc2)c1,inactive
3,O=C(NCC(=O)N1CCCC(C(F)(F)F)C1)c1ccccc1F (stereo not given),inactive
4,CN(C(=O)CN(CCO)CC(=O)N(C)C(C)(C)Cc1ccccc1)C(C)(C)Cc1ccccc1,44.7 (active)
5,COCCNC(=O)C(c1ccc(O)cc1)N(C(=O)CCC(=O)Nc1nccs1)c1ccc(C)cc1 (stereo not given),inactive
6,CN(C)c1ccc(CNC(=O)CN2C(=O)COc3ccc(S(=O)(=O)N4CCCC4)cc32)cc1,inactive
7,COc1cc(/C=C(\C#N)c2nc3c(s2)CC(C)CC3)ccc1O (stereo not given),inactive
8,COCCCNc1nc2ccccc2nc1NS(=O)(=O)c1ccc(F)cc1,inactive
9,CC(C)OCCCNC(=O)c1ccc(C2SCC(=O)N2Cc2ccco2)cc1 (stereo not given),inactive
10,CC(=O)OCC(COC(C)=O)OC(C)=O,inactive
11,COc1cc(/C=C2/SC(=S)N(Cc3ccccc3)C2=O)cc(OC)c1O,inactive
12,COc1ccccc1N(CC(=O)N1CCCCC1)S(=O)(=O)c1ccccc1,50 (active)
13,CCCCN1C(N)=NC[C@@H]1CC1CCCCC1,36.9 (active)
14,COc1cc(/C=C2/C(=O)NN(c3ccc(F)cc3)C2=O)cc([N+](=O)[O-])c1O,inactive
15,Cc1ccc(NS(=O)(=O)c2cc3c(cc2C)NC(=O)CO3)cc1,inactive
16,CCc1noc(C)c1C(=O)NNC(=O)c1ccc(F)cc1,inactive
17,NC(=O)C1CCN(C(=O)CC2C(=O)NCCN2Cc2cccc(Oc3ccccc3)c2)CC1 (stereo not given),inactive
18,COc1cccc(-c2ccc(SCC(=O)N3CCN(c4ccccc4)CC3)nn2)c1,inactive
19,CN(C)/C(=N\OC(=O)c1ccccc1)c1nonc1N,inactive
20,Cc1c(C)c2c(OCC(=O)N[C@@H](C(=O)O)c3ccccc3)cc3c(c2oc1=O)CCC(C)(C)O3,43.9 (active)
21,CCn1c(SCc2ccccc2)nc2c(c1=O)SCC2,inactive
22,CSCc1nnc(NC(=O)c2ccc(S(=O)(=O)N3CCCCC3C)cc2)o1 (stereo not given),inactive
23,COC(=O)C1=C(C(=O)c2ccc(C)cc2)C(c2ccccc2)n2nnnc2N1 (stereo not given),inactive
24,Cn1c2ccccc2c2cc(/C=C(\NC(=O)c3ccccc3)C(=O)NCC(=O)O)ccc21,52.2 (active)
25,O=C1CC2(CCCC2)Oc2ccc(Cl)cc21,inactive

# — PubChem BioAssay AID588627 (Johns Hopkins Ion Channel Center, 2011)
